In assay [1] the test system is Vibrio parahaemolyticus. Nature of the assay: Antimicrobial activity against Vibrio parahaemolyticus QDIO-8 by XTT assay. The format is functional. The method, boiled down: (§1)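 Bacterial panel of two human-pathogenic and seven aquacultural strains, run by a previously described method. Chloramphenicol served as the positive control against bacteria.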
In assay [2] the test system is Gaeumannomyces graminis. Nature of the assay: Antimicrobial activity against Gaeumannomyces graminis QDAU-3 by XTT assay. It is filed as functional. An outline of the steps:
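Plant-pathogenic fungus strain QDAU-3 was obtained from Qingdao Agricultural University and tested by a previously described method. Amphotericin B was the positive control against fungi.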

The subject of assay [3] is A549. Nature of the assay: Cytotoxicity against human A549 cells by tetrazolium salt based quantitative colorimetric assay. The format is functional, cell-based.
The subject of assay [4] is DU-145. Briefly: Cytotoxicity against human DU145 cells by tetrazolium salt based quantitative colorimetric assay. The format is functional, cell-based.
The subject of assay [5] is HeLa. Nature of the assay: Cytotoxicity against human HeLa cells by tetrazolium salt based quantitative colorimetric assay. It is filed as functional, cell-based.
Assay [6] has as its system HepG2. Nature of the assay: Cytotoxicity against human HepG2 cells by tetrazolium salt based quantitative colorimetric assay. It is filed as functional, cell-based.
The nature of assay [7]: Cytotoxicity against human HuH7 cells by tetrazolium salt based quantitative colorimetric assay. It is filed as functional, cell-based. The conditions noted are these: Huh-7.
Assay [8] is described as follows: Cytotoxicity against human L02 cells by tetrazolium salt based quantitative colorimetric assay. It is filed as functional, cell-based.
Assay [9] can be described thus: Cytotoxicity against mouse LM3 cells by tetrazolium salt based quantitative colorimetric assay. It is filed as functional, cell-based.
The test system of assay [10] is MCF7. Briefly: Cytotoxicity against human MCF7 cells by tetrazolium salt based quantitative colorimetric assay. The format is functional, cell-based.
Assay [11] deals with NCI-H446. Nature of the assay: Cytotoxicity against human NCI-H446 cells by tetrazolium salt based quantitative colorimetric assay. It is filed as functional, cell-based.
A short description of assay [12]: Cytotoxicity against human SGC7901 cells by tetrazolium salt based quantitative colorimetric assay. It is filed as functional, cell-based. The note with it: SGC-7901.
Assay [13] deals with SW1990. Briefly: Cytotoxicity against human SW1990 cells by tetrazolium salt based quantitative colorimetric assay. The format is functional, cell-based.
Assay [14] deals with SW480. Nature of the assay: Cytotoxicity against human SW480 cells by tetrazolium salt based quantitative colorimetric assay. It is filed as functional, cell-based.
Assay [15] has as its system U-251. Briefly: Cytotoxicity against human U251 cells by tetrazolium salt based quantitative colorimetric assay. The format is functional, cell-based.
The test system of assay [16] is Artemia salina. Nature of the assay: Cytotoxicity in brine shrimp. The conditions noted are these: read-out: LD50 (the source's name). It is filed as functional.
In assay [17] the test system is Staphylococcus aureus. Briefly: Antimicrobial activity against Staphylococcus aureus EMBLC-2 by XTT assay. It is filed as functional. An outline of the steps:
as §1

Assay [18] deals with Aeromonas hydrophila. Briefly: Antimicrobial activity against Aeromonas hydrophila QDIO-1 by XTT assay. The format is functional. The method, boiled down: as §1
Assay [19] relates to Vibrio harveyi. Nature of the assay: Antimicrobial activity against Vibrio harveyi QDIO-7 by XTT assay. It is filed as functional. The method, boiled down: as §1

Each structure is given as a SMILES string. pIC50: −log10 of the molar value. Converted amounts (≈) assume the structure as drawn. A value given as a limit tells only on which side of the number the result lay.

As to `COc1ccc([C@@H]2SS[C@@]34C[C@]5(O)[C@H](Cl)C=C[C@@H](O)[C@@H]5ON3C(=O)[C@@H]2N(C)C4=O)c(O)c1OC`, the minimal inhibitory concentration (MIC) was 8 µg/mL (≈ 15.1 µM) in assay [1]; 16 µg/mL (≈ 30.1 µM) in assay [2]; 8 µg/mL (≈ 15.1 µM) in assay [17]; 8 µg/mL (≈ 15.1 µM) in assay [18]; 32 µg/mL (≈ 60.3 µM) in [19]. For the same compound, the pIC50 in [3], in assay [4], in [5], in [6], in assay [7] and in assay [8] was less than 5.00 in each case. Besides, the pIC50 in assay [9], in assay [10], in [11], in assay [12], in assay [13] and in assay [14] was less than 5.00 each time. Also, in assay [15], the pIC50 is less than 5.00. For the same compound, in assay [16], the LC50 turned out to be 4.8 µM.

On to `COc1ccc([C@@H]2SS[C@@]34C[C@]5(O)[C@H](O)C=C[C@@H](O)[C@@H]5ON3C(=O)[C@@H]2N(C)C4=O)c(O)c1OC`, for which the pIC50 in assay [3], in assay [4], in [5], in assay [6], in assay [7] and in assay [8] was less than 5.00 each time. The pIC50 in assay [9], in [10], in [11], in assay [12], in assay [13] and in assay [14] was less than 5.00 each time. Also, the pIC50 in assay [15] is less than 5.00. In assay [17], this compound showed an MIC of 64 µg/mL (≈ 125 µM).

Regarding `C=C(C)[C@H]1[C@H](OC(C)=O)C[C@H](C)[C@@]12CC=C(C)[C@@H](O)C2`, the pIC50 in [3], in assay [4], in [5], in assay [6], in [7] and in assay [8] was less than 5.00 in each case. Also, the pIC50 in assay [9], in [10], in assay [11], in assay [12], in assay [13] and in assay [14] was less than 5.00 in each case. Also, the negative logarithm of the IC50 (pIC50) in assay [15] was less than 5.00.

With `C=C(C)[C@H]1[C@H](OC(C)=O)C[C@H](C)[C@@]12CC=C(CO)[C@@H](O)C2`, the negative-log IC50 (pIC50) in [3], in assay [4], in [5], in assay [6], in [7] and in assay [8] was less than 5.00 in each case. In addition, the negative logarithm of the IC50 (pIC50) is less than 5.00 in [9]; less than 5.00 in assay [10]; 5.30 in assay [11]; less than 5.00 in [12]; less than 5.00 in assay [13]; less than 5.00 in assay [14]. Further, the pIC50 in [15] is less than 5.00.

In the case of `COc1cc2c(c(OC)c1OC)-c1ccc(OC)c(=O)cc1[C@@H](NC(C)=O)CC2` [COLCHICINE], the LC50 in assay [16] turned out to be 8.1 µM.

(Values after ChEMBL document CHEMBL3580658, “Bisthiodiketopiperazines and Acorane Sesquiterpenes Produced by the Marine-Derived Fungus Penicillium adametzioides AS-53 on Different Culture Media” (J Nat Prod, 2015).)
